Reference: paper PMC5788574 (The Journal of comparative neurology, 2017)
Where two headings read alike, the source gives them in different places.

Key:
α4β2* nAChRs [1] = assay: Rhesus monkey brain [18F]Nifene PET; type: in vivo, rhesus monkey (Macaca mulatta)
Summary of the method: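 Rhesus monkeys (8–10 kg) had ketamine/xylazine IM, or ketamine/atropine IM plus 1–2% isoflurane. A bolus of about 48–111 MBq radiotracer was followed by at least 120 min acquisition on an HR+ or microPET scanner. Data were binned into 23 frames and reconstructed by filtered back projection. Circular ROIs on cerebellum, thalamus, lateral geniculate and cortex gave time-activity curves and BPND.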

α4β2* nAChRs [2] = assay: Mouse brain [18F]Nifene PET/CT; type: in vivo; details: mouse PET
Summary of the method: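 BALB/c mice (25–30 g) were induced with 4% isoflurane and kept on 2% during the scan. A bolus of about 9.25 MBq radiotracer was followed by dynamic acquisition for up to 120 min, then CT for attenuation correction. Images were coregistered to an MRI mouse template. Time-activity curves came from atlas-guided VOIs without partial volume correction. Logan noninvasive DVR, with BPND = DVR−1.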

α4β2* nAChRs [3] = assay: Human brain [18F]Nifene PET, distribution volume ratio; type: in vivo; details: for DVR ATR / DVR CB / DVR Frontal cortex / DVR LG / DVR OG / DVR Pit / DVR Red Nucleus / DVR SLF / DVR SN/VTA / DVR Thalamus: corpus callosum reference
Summary of the method: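 Eight healthy volunteers (4 male, 4 female), 21–69 years. Bolus of about 185 MBq radiotracer, then 90 min dynamic 3-D acquisition on an HR+ scanner. Frames were […], reconstructed by filtered back projection with a 4 mm Gaussian filter. FreeSurfer regions came from coregistered 3 T MRI. Parametric DVR images were made by MRTM2 with corpus callosum as reference.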

α4β2* nAChRs [4] = assay: [18F]Nifene PET across species; type: in vivo; details: all species (mice, rats, monkeys, and humans)
α4β2* nAChRs [5] = assay: Rat brain [18F]Nifene PET/CT; type: in vivo; details: rat PET
Summary of the method: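 Sprague-Dawley rats (250–400 g) were induced with 4% isoflurane and kept on 2.5% during the scan. A bolus of about 24 MBq radiotracer was followed by dynamic acquisition for up to 120 min, then CT for attenuation correction. Images were normalized to stereotaxic space via an MRI rat template. Time-activity curves came from atlas-guided VOIs without partial volume correction. Logan noninvasive DVR, with BPND = DVR−1.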

[6] = Tolerability of [18F]Nifene in human PET subjects; type: in vivo; details: 185 MBq, <0.10 μg per injection
Summary of the method: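 Healthy volunteers aged 21–69 (4 male, 4 female) studied under an FDA investigational new drug application. Each received a bolus of about 185 MBq radiotracer in sterile saline. Vital signs and laboratory results were assessed for adverse or clinically detectable pharmacologic effects.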

[7] = after intravenous administration; ref Kant et al., 2011; cited from earlier work
hβ4 nAChR subtypes = type: binding, human; details: read-out: Affinity for hβ4 nAChR subtypes; range over α4β4, α3β4, α2β4
hα2β2 nAChR = hα2β2 nAChR (Homo sapiens, UniProt P17787+Q15822); assay: biochemical; type: binding
Chain of hα2β2 nAChR (Q15822 27-529): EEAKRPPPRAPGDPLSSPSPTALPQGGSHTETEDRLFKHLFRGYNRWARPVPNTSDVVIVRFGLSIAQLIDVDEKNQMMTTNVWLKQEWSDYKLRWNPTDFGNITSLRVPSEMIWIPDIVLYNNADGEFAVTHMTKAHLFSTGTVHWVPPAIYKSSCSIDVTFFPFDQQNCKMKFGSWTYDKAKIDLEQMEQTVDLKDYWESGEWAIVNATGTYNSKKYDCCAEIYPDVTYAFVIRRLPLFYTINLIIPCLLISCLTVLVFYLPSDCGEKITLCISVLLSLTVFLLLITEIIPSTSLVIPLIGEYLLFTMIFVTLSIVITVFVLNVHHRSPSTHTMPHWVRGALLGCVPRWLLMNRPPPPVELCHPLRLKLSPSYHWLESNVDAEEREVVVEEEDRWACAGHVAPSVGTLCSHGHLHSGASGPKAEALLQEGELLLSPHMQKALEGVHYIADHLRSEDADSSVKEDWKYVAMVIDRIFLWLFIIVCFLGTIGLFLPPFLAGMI
Chain of hα2β2 nAChR (P17787 26-502): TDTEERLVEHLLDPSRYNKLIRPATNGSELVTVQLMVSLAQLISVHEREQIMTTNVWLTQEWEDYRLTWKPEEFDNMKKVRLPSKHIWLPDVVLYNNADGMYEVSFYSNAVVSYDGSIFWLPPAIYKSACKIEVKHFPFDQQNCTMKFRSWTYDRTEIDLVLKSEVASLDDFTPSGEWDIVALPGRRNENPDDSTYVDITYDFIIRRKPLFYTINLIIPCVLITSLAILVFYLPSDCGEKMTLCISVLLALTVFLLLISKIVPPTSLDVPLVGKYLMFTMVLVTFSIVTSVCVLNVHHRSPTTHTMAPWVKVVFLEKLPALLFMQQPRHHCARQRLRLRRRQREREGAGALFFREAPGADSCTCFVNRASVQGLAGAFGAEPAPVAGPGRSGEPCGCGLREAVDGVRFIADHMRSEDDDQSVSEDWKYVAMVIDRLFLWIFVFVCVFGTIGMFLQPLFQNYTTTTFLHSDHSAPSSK

nAChR α2β4 = nAChR α2β4 (Homo sapiens, UniProt P30926+Q15822); assay: biochemical; type: binding
Chain of nAChR α2β4 (Q15822 27-529): as the sequence (Q15822 27-529) above
Chain of nAChR α2β4 (P30926 22-498): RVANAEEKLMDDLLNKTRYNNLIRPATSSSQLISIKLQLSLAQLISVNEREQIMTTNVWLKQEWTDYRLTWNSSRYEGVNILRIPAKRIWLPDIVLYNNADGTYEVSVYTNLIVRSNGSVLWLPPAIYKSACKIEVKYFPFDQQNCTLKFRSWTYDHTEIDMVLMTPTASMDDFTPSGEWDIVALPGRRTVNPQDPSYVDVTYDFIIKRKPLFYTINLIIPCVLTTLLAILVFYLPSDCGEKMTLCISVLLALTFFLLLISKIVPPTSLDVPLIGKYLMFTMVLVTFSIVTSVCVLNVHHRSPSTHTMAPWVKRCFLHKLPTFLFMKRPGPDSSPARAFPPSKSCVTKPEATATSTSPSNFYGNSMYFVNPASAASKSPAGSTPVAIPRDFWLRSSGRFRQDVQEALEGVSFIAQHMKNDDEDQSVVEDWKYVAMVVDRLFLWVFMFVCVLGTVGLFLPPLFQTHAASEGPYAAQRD

hα3β2 nAChR = hα3β2 nAChR (Homo sapiens, UniProt P17787+P32297); type: binding
Chain of hα3β2 nAChR (P17787 26-502): as the sequence (P17787 26-502) above
Chain of hα3β2 nAChR (P32297 32-505): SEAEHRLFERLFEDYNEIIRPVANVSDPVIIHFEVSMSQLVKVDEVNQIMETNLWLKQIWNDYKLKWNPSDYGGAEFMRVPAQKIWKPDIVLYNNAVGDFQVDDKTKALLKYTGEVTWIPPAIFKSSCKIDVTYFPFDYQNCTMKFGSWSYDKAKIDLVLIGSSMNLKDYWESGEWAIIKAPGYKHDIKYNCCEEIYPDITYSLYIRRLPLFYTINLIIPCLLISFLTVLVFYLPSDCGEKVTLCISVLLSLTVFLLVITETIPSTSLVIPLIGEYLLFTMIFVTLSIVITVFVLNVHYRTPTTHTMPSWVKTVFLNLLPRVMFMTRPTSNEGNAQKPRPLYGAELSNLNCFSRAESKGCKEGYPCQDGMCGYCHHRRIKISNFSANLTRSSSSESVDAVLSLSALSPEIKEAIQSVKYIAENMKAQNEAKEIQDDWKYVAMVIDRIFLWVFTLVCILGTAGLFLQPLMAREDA

human α3β4 nAChR = assay: [86Rb+]rubidium efflux functional assay, YXα3β4H1 cells; type: cell-based; details: for As Antagonist, α3β4 nAChR, inhibition of nicotine-stimulated 86Rb+ efflux: vs 100 μM nicotine
α7 nAChR = α7 nAChR (Rattus norvegicus, UniProt Q05941); type: binding; details: read-out: Ki α7; rat cloned receptors labeled with 125I-α-bungarotoxin
Chain of α7 nAChR (Q05941 23-502): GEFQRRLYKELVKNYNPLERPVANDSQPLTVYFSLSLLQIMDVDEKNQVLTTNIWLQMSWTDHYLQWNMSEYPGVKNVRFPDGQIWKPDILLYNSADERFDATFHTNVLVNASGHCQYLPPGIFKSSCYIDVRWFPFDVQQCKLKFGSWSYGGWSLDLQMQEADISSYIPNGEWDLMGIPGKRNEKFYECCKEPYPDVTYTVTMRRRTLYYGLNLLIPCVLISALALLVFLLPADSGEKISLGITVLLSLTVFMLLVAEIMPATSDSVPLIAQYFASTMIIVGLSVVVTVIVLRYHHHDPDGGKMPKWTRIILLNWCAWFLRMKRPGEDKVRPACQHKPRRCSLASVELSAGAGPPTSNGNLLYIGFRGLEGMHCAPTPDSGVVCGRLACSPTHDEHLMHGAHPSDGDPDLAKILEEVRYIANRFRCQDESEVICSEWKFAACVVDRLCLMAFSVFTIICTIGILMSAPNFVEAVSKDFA

nAChR α3β4 = nAChR α3β4 (Homo sapiens, UniProt P30926+P32297); type: binding
Chain of nAChR α3β4 (P32297 32-505): as the sequence (P32297 32-505) above
Chain of nAChR α3β4 (P30926 22-498): as the sequence (P30926 22-498) above

[8] = system: all other receptor subtypes tested; assay: PDSP screen of other receptor subtypes at 10 μM; type: binding, human; details: significant inhibition >50%
hα4β2 nAChR = hα4β2 nAChR (Homo sapiens, UniProt P17787+P43681); type: binding; details: read-out: Ki α4β2; human cloned receptors, 3H-epibatidine
Chain of hα4β2 nAChR (P17787 26-502): as the sequence (P17787 26-502) above
Chain of hα4β2 nAChR (P43681 27-627): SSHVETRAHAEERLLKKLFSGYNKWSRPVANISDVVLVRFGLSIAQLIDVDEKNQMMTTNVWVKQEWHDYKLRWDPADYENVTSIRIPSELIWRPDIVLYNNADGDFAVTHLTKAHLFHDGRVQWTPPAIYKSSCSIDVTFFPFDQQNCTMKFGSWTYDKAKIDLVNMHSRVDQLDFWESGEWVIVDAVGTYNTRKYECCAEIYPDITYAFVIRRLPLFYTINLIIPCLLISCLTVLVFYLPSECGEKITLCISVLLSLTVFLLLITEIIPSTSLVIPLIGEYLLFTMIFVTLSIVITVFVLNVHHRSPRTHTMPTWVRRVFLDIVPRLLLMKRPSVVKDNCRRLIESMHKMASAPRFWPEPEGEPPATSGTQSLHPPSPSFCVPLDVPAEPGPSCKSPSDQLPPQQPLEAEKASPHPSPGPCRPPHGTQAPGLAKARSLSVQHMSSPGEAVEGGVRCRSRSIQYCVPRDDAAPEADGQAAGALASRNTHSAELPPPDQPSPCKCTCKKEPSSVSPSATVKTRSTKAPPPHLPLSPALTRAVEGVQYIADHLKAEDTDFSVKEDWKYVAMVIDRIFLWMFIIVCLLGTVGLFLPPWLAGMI

nAChR α4β4 = nAChR α4β4 (Homo sapiens, UniProt P30926+P43681); type: binding
Chain of nAChR α4β4 (P43681 29-627): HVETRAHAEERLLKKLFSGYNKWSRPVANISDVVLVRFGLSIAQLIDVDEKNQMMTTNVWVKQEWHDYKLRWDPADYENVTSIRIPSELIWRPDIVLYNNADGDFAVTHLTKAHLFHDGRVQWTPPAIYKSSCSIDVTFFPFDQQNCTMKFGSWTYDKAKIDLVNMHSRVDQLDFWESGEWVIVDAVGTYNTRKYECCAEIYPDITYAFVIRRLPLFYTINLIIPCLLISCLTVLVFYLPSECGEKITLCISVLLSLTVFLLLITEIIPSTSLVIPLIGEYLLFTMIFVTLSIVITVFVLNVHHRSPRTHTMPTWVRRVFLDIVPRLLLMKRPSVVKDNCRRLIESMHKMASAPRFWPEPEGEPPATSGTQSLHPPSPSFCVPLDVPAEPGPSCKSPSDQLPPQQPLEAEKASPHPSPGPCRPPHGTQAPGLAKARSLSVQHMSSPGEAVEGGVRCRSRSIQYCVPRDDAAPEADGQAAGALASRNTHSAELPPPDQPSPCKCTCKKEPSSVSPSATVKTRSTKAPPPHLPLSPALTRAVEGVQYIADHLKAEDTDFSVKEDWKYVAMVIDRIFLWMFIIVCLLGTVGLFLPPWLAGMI
Chain of nAChR α4β4 (P30926 22-498): as the sequence (P30926 22-498) above

[9] = Expanded acute toxicity study, intravenous, rats; type: in vivo, Sprague-Dawley rats
human α4β2 nAChR = assay: [86Rb+]rubidium efflux functional assay, YXα4β2H1 cells; type: cell-based; details: for As Antagonist, α4β2 nAChR, inhibition of nicotine-stimulated 86Rb+ efflux: vs 100 μM nicotine
[10] = ref Kimes et al., 2003; cited from earlier work
[11] = partial agonist; ref Niaura, Jones, & Kirkpatrick, 2006; cited from earlier work
[12] = human PET, females Avg±SD (4 subjects)
[13] = human PET, males Avg±SD (4 subjects)
[14] = human PET, males Avg±SD (4 subjects), listed as 18F-Nifene
[15] = [α4β2 affinity/other receptor affinity]×100, human α4β2 affinities
[16] = 100 μM, 100 μM nicotine as 100%

[18F]c1ncccc1OC[C@@H]1C=CCN1 [[^18F]Nifene, 2-[18F]fluoro-3-[2-((S)-3-pyrrolinyl)methoxy]pyridine]
Ratio of thalamus to cerebellum (α4β2* nAChRs [1]): 3.2
Ratio of thalamus to cerebellum (α4β2* nAChRs [2]): 2
Binding in habenula (α4β2* nAChRs [3]; human PET): low levels
Ratio of thalamus to corpus callosum (α4β2* nAChRs [3]; human PET): 2.6
DVR, anterior thalamic radiation (white matter) (α4β2* nAChRs [3]; human PET, all subjects): ~ 1.6
DVR, red nucleus (α4β2* nAChRs [3]; human PET, all subjects): 1.6–1.7
DVR, superior longitudinal fasciculus (α4β2* nAChRs [3]; human PET, all subjects): ~ 1.5
DVR ATR (α4β2* nAChRs [3]; [12]): 1.67
DVR CB (α4β2* nAChRs [3]; [12]): 1.54 ± 0.25
DVR Frontal cortex (α4β2* nAChRs [3]; [12]): 1.38 ± 0.15
DVR LG (α4β2* nAChRs [3]; [12]): 2.46 ± 0.07
DVR OG (α4β2* nAChRs [3]; [12]): 1.41
DVR Pit (α4β2* nAChRs [3]; [12]): 1.57
DVR Red Nucleus (α4β2* nAChRs [3]; [12]): 1.73
DVR SLF (α4β2* nAChRs [3]; [12]): 1.55
DVR SN/VTA (α4β2* nAChRs [3]; [12]): 1.75 ± 0.09
DVR Thalamus (α4β2* nAChRs [3]; [12]): 2.58 ± 0.11
DVR ATR (α4β2* nAChRs [3]; [13]): 1.58
DVR CB (α4β2* nAChRs [3]; [13]): 1.42 ± 0.18
DVR Frontal cortex (α4β2* nAChRs [3]; [13]): 1.31 ± 0.11
DVR LG (α4β2* nAChRs [3]; [13]): 2.17 ± 0.08
DVR OG (α4β2* nAChRs [3]; [13]): 1.31
DVR Pit (α4β2* nAChRs [3]; [13]): 1.45
DVR Red Nucleus (α4β2* nAChRs [3]; [13]): 1.56
DVR SLF (α4β2* nAChRs [3]; [13]): 1.38
DVR SN/VTA (α4β2* nAChRs [3]; [13]): 1.60 ± 0.08
DVR Thalamus (α4β2* nAChRs [3]; [13]): 2.24 ± 0.10
DVR ATR (α4β2* nAChRs [3]; [14]): 1.58 ± 0.13
DVR OG (α4β2* nAChRs [3]; [14]): 1.31 ± 0.12
DVR Pit (α4β2* nAChRs [3]; [14]): 1.45 ± 0.22
DVR Red Nucleus (α4β2* nAChRs [3]; [14]): 1.56 ± 0.13
DVR SLF (α4β2* nAChRs [3]; [14]): 1.38 ± 0.15
DVR ATR (α4β2* nAChRs [3]; human one PET): 1.68
DVR CB (α4β2* nAChRs [3]; human one PET): 1.40
DVR Frontal cortex (α4β2* nAChRs [3]; human one PET): 1.29
DVR LG (α4β2* nAChRs [3]; human one PET): 2.17
DVR OG (α4β2* nAChRs [3]; human one PET): 1.41
DVR Pit (α4β2* nAChRs [3]; human one PET): 1.62
DVR Red Nucleus (α4β2* nAChRs [3]; human one PET): 1.64
DVR SLF (α4β2* nAChRs [3]; human one PET): 1.55
DVR SN/VTA (α4β2* nAChRs [3]; human one PET): 1.53
DVR Thalamus (α4β2* nAChRs [3]; human one PET): 2.25
DVR ATR (α4β2* nAChRs [3]; human seven PET): 1.45
DVR CB (α4β2* nAChRs [3]; human seven PET): 1.50
DVR Frontal cortex (α4β2* nAChRs [3]; human seven PET): 1.34
DVR LG (α4β2* nAChRs [3]; human seven PET): 2.17
DVR OG (α4β2* nAChRs [3]; human seven PET): 1.33
DVR Pit (α4β2* nAChRs [3]; human seven PET): 1.63
DVR Red Nucleus (α4β2* nAChRs [3]; human seven PET): 1.37
DVR SLF (α4β2* nAChRs [3]; human seven PET): 1.18
DVR SN/VTA (α4β2* nAChRs [3]; human seven PET): 1.68
DVR Thalamus (α4β2* nAChRs [3]; human seven PET): 2.13
DVR ATR (α4β2* nAChRs [3]; human three PET): 1.47
DVR CB (α4β2* nAChRs [3]; human three PET): 1.18
DVR Frontal cortex (α4β2* nAChRs [3]; human three PET): 1.17
DVR LG (α4β2* nAChRs [3]; human three PET): 2.08
DVR OG (α4β2* nAChRs [3]; human three PET): 1.14
DVR Pit (α4β2* nAChRs [3]; human three PET): 1.17
DVR Red Nucleus (α4β2* nAChRs [3]; human three PET): 1.56
DVR SLF (α4β2* nAChRs [3]; human three PET): 1.36
DVR SN/VTA (α4β2* nAChRs [3]; human three PET): 1.55
DVR Thalamus (α4β2* nAChRs [3]; human three PET): 2.22
DVR ATR (α4β2* nAChRs [3]; human two PET): 1.69
DVR CB (α4β2* nAChRs [3]; human two PET): 1.61
DVR Frontal cortex (α4β2* nAChRs [3]; human two PET): 1.44
DVR LG (α4β2* nAChRs [3]; human two PET): 2.26
DVR OG (α4β2* nAChRs [3]; human two PET): 1.35
DVR Pit (α4β2* nAChRs [3]; human two PET): 1.36
DVR Red Nucleus (α4β2* nAChRs [3]; human two PET): 1.67
DVR SLF (α4β2* nAChRs [3]; human two PET): 1.43
DVR SN/VTA (α4β2* nAChRs [3]; human two PET): 1.66
DVR Thalamus (α4β2* nAChRs [3]; human two PET): 2.37
Thalamus reference region ratio (α4β2* nAChRs [4]): > 2
Ratio of thalamus to cerebellum (α4β2* nAChRs [5]): 3.1
Tolerability in human subjects [6]: well tolerated in all the human subjects with no adverse side effects
Tolerability in human subjects ([6]; listed as [^18F] Nifene): well tolerated with no adverse effects
Radioactive components in rat brain [7]: the only radioactive component

CN1CCC[C@H]1c1cccnc1 [Nicotine, reference compound]
Ki (hβ4 nAChR subtypes): 27 to 219 nM
Ki (hα2β2 nAChR): 3.64 nM
Ki (nAChR α2β4): 82.7 nM

Fc1ncccc1OC[C@@H]1C=CCN1 [Nifene]
% human α4β2 Selectivity, α3β2 (hα3β2 nAChR; [15]): 104%
Ki (hα3β2 nAChR; read-out: Ki α3β2, human cloned receptors, 3H-epibatidine): 0.8 nM
As Antagonist, α3β4 nAChR, inhibition of nicotine-stimulated 86Rb+ efflux (human α3β4 nAChR; 1 μM): 9%
As Antagonist, α3β4 nAChR, inhibition of nicotine-stimulated 86Rb+ efflux (human α3β4 nAChR; 10 μM): 16%
As Agonist, α3β4 nAChR, stimulated 86Rb+ efflux (human α3β4 nAChR; [16]): 35%
As Antagonist, α3β4 nAChR, inhibition of nicotine-stimulated 86Rb+ efflux (human α3β4 nAChR; 100 μM): 59%
Ki (hβ4 nAChR subtypes): 27 to 219 nM
Ki (α7 nAChR): 169 nM
% human α4β2 Selectivity, α3β4 (nAChR α3β4; [15]): 0.44%
Ki (nAChR α3β4; read-out: Ki α3β4, human cloned receptors, 3H-epibatidine): 190 nM
Fold higher affinity for α2β2 compared to α3β2 and α4β2 subtypes (hα2β2 nAChR): approximately 5 fold
% human α4β2 Selectivity, α2β2 (hα2β2 nAChR; [15]): 244%
Ki (hα2β2 nAChR; read-out: Ki α2β2, human cloned receptors, 3H-epibatidine): 0.34 nM
Affinity at all other receptor subtypes tested [8]: did not exhibit significant affinity
% human α4β2 Selectivity, α2β4 (nAChR α2β4; [15]): 1.58%
Ki (nAChR α2β4; read-out: Ki α2β4, human cloned receptors, 3H-epibatidine): 52.4 nM
Ki (hα4β2 nAChR): 0.83 nM
% human α4β2 Selectivity, α4β4 (nAChR α4β4; [15]): 3.05%
Ki (nAChR α4β4; read-out: Ki α4β4, human cloned receptors, 3H-epibatidine): 27.2 nM
Tolerability of intravenous injections ([9]; Sprague-Dawley male and female rats, 1.6, 20 and 40 μg/kg/day): well tolerated
Morbidity or mortality ([9]; rats, up to 40 μg/kg/day i.v.): no morbidity or mortality
As Antagonist, α4β2 nAChR, inhibition of nicotine-stimulated 86Rb+ efflux (human α4β2 nAChR; 1 μM): 18%
As Antagonist, α4β2 nAChR, inhibition of nicotine-stimulated 86Rb+ efflux (human α4β2 nAChR; 10 μM): 21%
As Agonist, α4β2 nAChR, stimulated 86Rb+ efflux (human α4β2 nAChR; [16]): 14%
As Antagonist, α4β2 nAChR, inhibition of nicotine-stimulated 86Rb+ efflux (human α4β2 nAChR; 100 μM): 56%

Fc1ncccc1OC[C@@H]1CCN1 [[^18F]2-FA-85380, 2-fluoro-3-(2(S)-azetidinylmethoxy)pyridine]
Dose with no adverse effects [10]: up to 10 pmol/kg

c1cnc2cc3c(cc2n1)[C@@H]1CNC[C@H]3C1 [varen-cline]
in vivo efficacy compared to nicotine [11]: 30–60%
